# Screens as filed in PubChem BioAssay.
# Only some compounds are listed: those with a hit (about 2.1% of all), similar ones and a draw of the others.
# aDG glyco act: activators of alpha-DG glycosylation, primary screen, uHTS, Pro5-aDG cells, AlphaScreen | hit rate 0.22% among 360,000 | alpha-DG glycosylation AlphaScreen (IIH6); 0% Pro5, 100% B10-LARGE cell signal | activation, % at 10 µM | AID 624168, 2012;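 active = activation of at least 8% versus controls, or a plate z-score of at least 8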;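 note: Pro5 are CHO cells carrying HIG-tagged alpha-DG that lacks glycosylation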
# PfGluPho inh: PfG6PD enzyme inhibitors, primary screen, biochemical, fluorescence intensity, uHTS. PfGluPho enzyme, NADPH resazurin-diaphorase fluorescence. AID 504690, 2011. inhibition, % at 20 µM. hit rate 0.78% among 350,000. glucose-6-phosphate dehydrogenase-6-phosphogluconolactonase (Plasmodium falciparum 3D7);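 active = inhibition reaching at least a set limit at 20 µM in the primary screen, cut at about 59% in these data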
# HKDC1 inhibitor: HKDC1 hexokinase inhibitors, primary screen, biochemical, fluorescence, uHTS; Q2TB90; recombinant HKDC1, G6PDH/diaphorase resazurin coupled fluorescence; inhibition, % at 20 µM; hit rate 0.16% among 340,000;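 active = inhibition above about 35% when tested at 20 µM, limit read from the data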
#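 Assay system – recombinant HKDC1 (HK5) hexokinase enzyme, produced in-house · Input – HKDC1 at 5 µg/mL · Reagent – glucose plus 1 mM ATP as hexokinase substrates · Timing – 90 min reaction incubation at room temperature, dark · Measured by – G6PDH/diaphorase-coupled fluorescence, 1 mM NADP, 100 µM resazurin, 525/613 nm · Benchmarks – DMSO-enzyme wells negative, buffer-substituted wells positive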
# H9c2 protect: cardioprotection against H2O2-induced cell death, primary screen, uHTS, H9c2 cells, ATPLite luminescence | protection from H2O2 cell death, % at 20 µM | hit rate 0.63% among 360,000 | H9c2 cardiomyocytes, H2O2 injury protection, 2 h | AID 588492, 2011;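 active = compounds giving at least 50% protection of heart cells from peroxide-induced death in the single-dose screen, raw or plate-pattern-corrected value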
# Beta2AR agonist: beta2AR agonists driving receptor internalization, primary screen, cell-based, FAP fluorogen, flow cytometry. Am2.2-beta2AR cells. response, % (test concentration not listed). Beta-2 adrenergic receptor (Homo sapiens), P07550. hit rate 0.43% among 340,000. AID 504454, 2011;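 active = response above a set limit, near 3 SD of response in nonfluorescent compounds, cut at about 42% in these data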
# Target sequence (P07550 whole entry, looked up): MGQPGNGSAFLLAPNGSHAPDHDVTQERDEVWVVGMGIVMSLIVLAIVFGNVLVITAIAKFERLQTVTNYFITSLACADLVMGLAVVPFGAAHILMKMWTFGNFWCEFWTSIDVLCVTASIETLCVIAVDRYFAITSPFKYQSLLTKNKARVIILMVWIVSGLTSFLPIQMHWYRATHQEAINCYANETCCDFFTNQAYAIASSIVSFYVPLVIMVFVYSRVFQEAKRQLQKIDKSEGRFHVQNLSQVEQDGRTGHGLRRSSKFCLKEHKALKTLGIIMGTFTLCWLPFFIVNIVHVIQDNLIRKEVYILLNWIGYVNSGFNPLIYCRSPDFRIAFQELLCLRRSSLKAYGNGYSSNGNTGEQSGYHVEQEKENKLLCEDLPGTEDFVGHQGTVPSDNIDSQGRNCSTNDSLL
# UCH37 inh: inhibitors of human UCH37 deubiquitinase, primary screen, biochemical, Ub-AMC cleavage, fluorescence; Ubiquitin carboxyl-terminal hydrolase isozyme L5 (Homo sapiens), Q9Y5K5; purified proteasome/UCH37; inhibition, % (no concentration beside the values); hit rate 0.33% among 330,000; AID 588478, 2011;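 active = mean inhibition over replicate wells above about 20%, limit read from the data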
# Target sequence (Q9Y5K5 whole entry, looked up): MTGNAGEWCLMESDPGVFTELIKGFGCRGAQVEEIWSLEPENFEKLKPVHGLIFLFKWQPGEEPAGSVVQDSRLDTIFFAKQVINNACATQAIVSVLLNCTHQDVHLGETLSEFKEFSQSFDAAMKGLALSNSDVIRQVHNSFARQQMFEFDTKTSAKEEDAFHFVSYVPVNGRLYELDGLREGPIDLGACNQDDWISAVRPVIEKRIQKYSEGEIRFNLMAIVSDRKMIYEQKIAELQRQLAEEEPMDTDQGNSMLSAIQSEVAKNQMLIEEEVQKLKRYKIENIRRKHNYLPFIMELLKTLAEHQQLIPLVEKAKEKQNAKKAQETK
#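 Material: Human UCH37 enzyme supplied as purified proteasome complex | Schedule: 30 min preincubation with enzyme, 25 min cleavage at room temperature | Detection: AMC fluorescence 355/460 nm | Measure: % inhibition of Ub-AMC cleavage fluorescence | Controls: Wells without proteasome as full block, compound-free enzyme plus substrate as uninhibited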
# HKDC1 act conf: HKDC1 hexokinase activators, confirmation, biochemical, single concentration. recombinant HKDC1, G6PDH/diaphorase resazurin fluorescence; active compounds read low. inhibition, % at 20 µM. shares compounds with HKDC1 inhibitor. hit rate 14% among 740;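 active = inhibition at or below a set negative limit, negative inhibition meaning the enzyme was activated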
# B2AR ag CP1: beta2AR agonists via receptor internalization, confirmation, cell-based, FAP fluorogen, flow cytometry, single point, cherry pick 1. shares compounds with Beta2AR agonist. Am2.2-beta2AR cells, FAP surface receptor; active compounds read low. percent response (surface receptor), % at 10 µM. hit rate 25% among 1,100. AID 540358, 2011;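 active = surface receptor percent response at or below 58%, roughly 3 SD from nonfluorescent compounds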
# FAP fluor counter: counter-screen for beta-2AR agonists: fluorescence in Am2.2 cells. 1,100 tested, under 10 active. FAP fluorogen flow cytometry, fluorescence counterscreen; active compounds read low. calls only at 10 µM. shares compounds with Beta2AR agonist;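 active = percent response below a set limit in fluorescence channel 1 and below 50% in channel 8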
# PfG6PD confirm: PfG6PD inhibitors, hit retest, confirmation, biochemical, fluorescence intensity, single concentration; AID 504753, 2011; shares compounds with PfGluPho inh; hit rate 34% among 2,400; recombinant PfGluPho, NADPH-diaphorase-resazurin fluorescence; inhibition, % at 20 µM;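 active = inhibition of at least 50% at 20 µM in any single replicate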
# Diaphorase 10uM: diaphorase inhibitors and chemical oxidizers, confirmation, counter-screen for P. falciparum G6PD inhibitor project, biochemical, fluorescence intensity, 10 µM NADPH; shares compounds with PfGluPho inh; diaphorase-coupled resazurin reduction, NADPH 10 uM; inhibition, % at 20 µM; hit rate 39% among 820;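 active = average inhibition reaching 50% or more with the compound at 20 µM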;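 note: resorufin red fluorescence formed as diaphorase reduces resazurin using NADPH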
# Diaphorase 30uM: diaphorase inhibitors and chemical oxidizers, confirmation, counter-screen for P. falciparum G6PD inhibitor project, biochemical, fluorescence intensity, 30 µM NADPH; hit rate 29% among 820; shares compounds with PfGluPho inh; AID 504863, 2011; Diaphorase/resazurin coupled assay, resorufin fluorescence; inhibition, % at 20 µM;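 active = inhibition averaging 50% or more, tested at 20 µM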
# UCH37 reconfirm: retest of human UCH37 deubiquitinase inhibitors, confirmation, biochemical, Ub-AMC cleavage rate, fluorescence | shares compounds with UCH37 inh | hit rate 27% among 480 | inhibition, % at 20 µM | Proteasome-bound UCH37;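 active = average inhibition over replicates above about 50%, so the earlier screening hit is confirmed, limit read from the data; inactive = the rest, counted as false positives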;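 note: based on cleavage rate fitted by regression over a 30 min kinetic read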
# A number is an active result; - = inactive; . = not tested or not shown; ! = not confirmed by another sample.
SMILES,aDG glyco act,PfGluPho inh,HKDC1 inhibitor,H9c2 protect,Beta2AR agonist,UCH37 inh,others
CC(C)(C)c1cc(C(=O)NN=Cc2ccc([N+](=O)[O-])s2)n[nH]1,.,.,.,.,.,-,
COc1ccc(-n2ccnc(SCC(=O)NC3CCCCC3)c2=O)cc1,-,-,-,-,93,-,B2AR ag CP1=-;FAP fluor counter=-
Cc1oc2c(c1C(=O)c1ccccc1)C(=O)C(=O)c1ccccc1-2,-,108,42,-,98,49,HKDC1 act conf=-;PfG6PD confirm=101;Diaphorase 10uM=90;Diaphorase 30uM=91;UCH37 reconfirm=-
COc1cc(/C=C/c2ccc(O)cc2)cc(OC)c1,-,-,-,-,-,-,
CC1(C)Oc2ccc(C(=O)NN=Cc3ccc(O)cc3)cc2NC1=O,.,.,.,.,.,-,
CCCc1nc2oc3c(NCCCN(C)C)ncnc3c2c2c1CCCC2,-,-,-,-,-,-,B2AR ag CP1=-;FAP fluor counter=-
COc1ccc(CNC(=O)c2cc3c(C)nc4ccccc4c3o2)c(OC)c1,-,-,-,-,.,-,
Cn1nc(-c2ccc(C(=O)NCCO)cc2)c2ccccc2c1=O,-,-,-,-,-,-,B2AR ag CP1=-;FAP fluor counter=-
O=C1C=C(N2CCCCC2)c2ccccc2C1=O,-,-,81,-,-,90,HKDC1 act conf=-;UCH37 reconfirm=147
COc1cc(C=NNC(=O)c2cccs2)ccc1O,.,.,.,.,.,-,
COC(=O)c1ccc(N2CCN(C)CC2)c(NC(=O)c2sc3ccccc3c2Cl)c1,-,-,-,-,71,.,B2AR ag CP1=-;FAP fluor counter=-
Cc1ccc(Cl)cc1NC1=C/C(=N\S(=O)(=O)c2cccs2)c2ccccc2C1=O,-,95,36,-,45!,43,HKDC1 act conf=-;PfG6PD confirm=58;Diaphorase 10uM=-;Diaphorase 30uM=-;UCH37 reconfirm=-
Cc1nc(NC(=O)c2ccccc2)sc1Cc1ccc2c(c1)OCO2,-,-,-,-,-,-,
CC(Sc1nc2cc([N+](=O)[O-])ccc2n1-c1ccc(F)cc1)C(=O)NCc1ccc2c(c1)OCO2 (stereo not drawn),-,-,-,-,-,-,
C=CCOc1ccc(C=NNc2ccc(S(=O)(=O)Nc3ccccc3C(=O)O)cc2[N+](=O)[O-])cc1OC,-,-,51,-,-,86,HKDC1 act conf=-;UCH37 reconfirm=83
O=C(Nc1cccc(Cl)c1)N1CCN(C2c3ccccc3-c3ccccc32)CC1,-,-,-,-,-,-,
Cc1oc(N=Cc2ccc(O)cc2O)c(C#N)c1C,.,.,.,.,.,-,
COc1cccc(-c2c(C(=O)NN=C(C)c3ccco3)nnn2-c2nonc2N)c1,.,.,.,.,.,-,
Cc1ccc(C(=O)OCC(=O)NCc2ccccc2)s1,-,-,.,-,.,.,
COc1cc(C=NNC(=O)C(Cc2c[nH]c3ccccc23)NC(=O)OCc2ccccc2)cc([N+](=O)[O-])c1O (stereo not drawn),.,.,.,.,.,-,
CC(C)Oc1ccccc1C=NNC(=O)C1CC1,.,.,.,.,.,-,
CC(NC(=O)c1sc2cc([N+](=O)[O-])ccc2c1Cl)C(C)(C)C (stereo not drawn),-,97,-,-,-,-,HKDC1 act conf=-39;PfG6PD confirm=70;Diaphorase 10uM=-;Diaphorase 30uM=-
O=C(COc1ccc(C=NNS(=O)(=O)c2ccccc2)cc1)NCc1ccccc1,.,.,.,.,.,-,
CC(=O)c1c(C)[nH]c(C(=O)OCc2ccccc2)c1C,-,-,-,-,-,-,
Cc1ccc(C(=O)ONc2ccc(N=NC(=O)c3ccccc3O)cc2)cc1,-,-,65,-,-,27,HKDC1 act conf=-;UCH37 reconfirm=-
SMILES,aDG glyco act,PfGluPho inh,HKDC1 inhibitor,H9c2 protect,Beta2AR agonist,UCH37 inh,others
CCCCn1c(SCC(=O)N2CCCC2)nc2cc(S(N)(=O)=O)ccc21,-,-,-,-,-,-,
CN(CC(=O)N1CCN(c2ccc(F)cc2)CC1)S(=O)(=O)c1ccc(F)cc1,-,-,-,-,-,-,B2AR ag CP1=-;FAP fluor counter=-
COC(=O)c1cc(C)nc2c1C(=O)C(=O)C=C2N1CCOCC1,-,105,68,-,61,100,HKDC1 act conf=-;PfG6PD confirm=101;Diaphorase 10uM=99;Diaphorase 30uM=103;UCH37 reconfirm=100
O=C1C(Nc2ccc(O)cc2)=C/C(=N/S(=O)(=O)c2cccs2)c2ccccc21,-,114,60,-,61,.,HKDC1 act conf=-;PfG6PD confirm=60;Diaphorase 10uM=67;Diaphorase 30uM=65
CC(C)Cc1nc2oc3c(NCC(C)O)ncnc3c2c2c1CCCC2 (stereo not drawn),-,-,-,-,-,-,B2AR ag CP1=-;FAP fluor counter=-
O=c1cc(CSc2nnc(Nc3ccccc3F)s2)nc2sccn12,-,-,-,-,-,-,
COc1ccc(Nc2cc(C(=O)NCCCN3CCN(C)CC3)c3ccccc3n2)cc1,-,-,-,-,47,-,B2AR ag CP1=-;FAP fluor counter=-
Cc1ccc(C=Nn2c(=O)c(C(C)(C)C)nn3cnnc23)cc1,.,.,.,.,.,-,
CC12CCC(C(=O)Nc3ccccc3)(CC1=NO)C2(C)C (stereo not drawn),.,.,.,.,.,-,
CC(C)Cn1nc(NS(=O)(=O)c2ccccc2)c2cc3ccccc3nc21,-,-,-,-,-,-,B2AR ag CP1=-;FAP fluor counter=-
Cc1cccc(NC(=O)CCC(=O)NN=Cc2cc([N+](=O)[O-])ccc2O)c1,.,.,.,.,.,-,
CCCCNC(=O)N(O)C1N(N=Cc2ccco2)C(=S)SC1(C)C (stereo not drawn),.,.,.,.,.,-,
Cc1ccc(NC2=C/C(=N\S(=O)(=O)c3cccs3)c3ccccc3C2=O)c(C)c1,-,102,40,-,64,65,HKDC1 act conf=-;PfG6PD confirm=58;Diaphorase 10uM=60;Diaphorase 30uM=57
